# In ChEMBL document CHEMBL1140546, “3,5-Disubstituted quinolines as novel c-Jun N-terminal kinase inhibitors” (Bioorg Med Chem Lett, 2007):
# Target: Mitogen-activated protein kinase 10 (Homo sapiens, UniProt P53779)
# Experiment: Inhibition of JNK3 by HTRF assay
# Summary of the method: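 JNK3 phosphorylation of biotinylated-ATF2, final 0.3 nM JNK3, 0.4 nM substrate, 1 μM ATP. The phospho-Thr71-ATF-2 product is detected with a Europium-cryptate-labeled anti-phospho-Thr71-ATF-2 antibody. IC50 values are means of three experiments.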
# Mitogen-activated protein kinase 10, sequence (P53779 whole entry): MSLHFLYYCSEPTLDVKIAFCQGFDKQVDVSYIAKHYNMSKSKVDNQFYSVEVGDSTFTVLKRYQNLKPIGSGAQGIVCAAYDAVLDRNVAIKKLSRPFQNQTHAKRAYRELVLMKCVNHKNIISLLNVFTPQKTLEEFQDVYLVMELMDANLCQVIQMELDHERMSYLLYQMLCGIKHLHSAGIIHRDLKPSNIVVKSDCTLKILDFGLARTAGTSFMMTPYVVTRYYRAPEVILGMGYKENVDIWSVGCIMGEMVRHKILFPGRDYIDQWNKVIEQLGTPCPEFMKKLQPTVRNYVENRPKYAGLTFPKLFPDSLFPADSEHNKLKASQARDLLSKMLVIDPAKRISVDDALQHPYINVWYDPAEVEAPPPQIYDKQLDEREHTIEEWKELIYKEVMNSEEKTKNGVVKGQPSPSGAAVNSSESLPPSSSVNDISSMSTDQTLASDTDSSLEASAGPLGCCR
row,IC50 [nM],SMILES
1,1000,c1ccc(-c2cnc3ccc4ccncc4c3c2)cc1
2,1600,CC(=O)N(C(C)=O)c1ccc(-c2cnc3ccc4ccncc4c3c2)cc1
3,480,CS(=O)(=O)Nc1ccc(-c2cnc3cccc(Nc4ncccn4)c3c2)cc1
4,3600,c1cc2ccc3ncc(-c4ccc(-c5ccn[nH]5)cc4)cc3c2cn1
5,1300,c1cc2ccc3ncc(-c4ccc(N5CCOCC5)cc4)cc3c2cn1
6,510,Nc1ccc(-c2cnc3ccc4ccncc4c3c2)cc1
7,530,CC(=O)Nc1ccc(-c2cnc3ccc4ccncc4c3c2)cc1
8,120,CS(=O)(=O)Nc1ccc(-c2cnc3cccc(Nc4ccc(Cl)cn4)c3c2)cc1
9,930,CS(=O)(=O)Nc1ccc(-c2cnc3ccc4ccncc4c3c2)cc1
10,210,CS(=O)(=O)N(c1ccc(-c2cnc3ccc4ccncc4c3c2)cc1)S(C)(=O)=O
11,15000,CS(=O)(=O)Nc1ccc(-c2cnc3cccc(Nc4ncccc4Cl)c3c2)cc1
12,> 20000,c1ccc(-c2ccc(-c3cnc4ccc5ccncc5c4c3)cc2)cc1
